Screening data: PubChem BioAssay, The Scripps Research Institute Molecular Screening Center
TCR-CD3 inh = human TCR-CD3 binding inhibition; TAMRA-labeled TCR probe fluorescence, biochemical; inhibition, % at 9.4 µM; 0.37% of 360,000 active;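 further: recombinant mutant TCR 2C K166C tagged with TAMRA read by polarization; 0% = receptor in buffer alone and 100% = receptor with positive control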
mABHD4 FP = ABHD4 (mouse) inhibition, primary FP screen; Q8VD66; purified mABHD4, FP-Rh probe fluorescence polarization; inhibition, % at 8.92 µM; 0.54% of 370,000 active; AID 720543;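 active means inhibition exceeding the mean over every tested compound plus 3 SD, cut at about 30% in these data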;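 further: 0% = plate median of compound wells and 100% = S159A mutant with DMSO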
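Doses – 8.92 µM, single dose · Material – wild-type mouse ABHD4 protein · Replication – single well per compound (singlicate) · Measure – percent inhibition of probe binding, normalized to plate controls · Schedule – 45 min compound pre-incubation plus 60 min probe step, 25 °C · Detection – fluorescence polarization with parallel and perpendicular emission, 525/598 nm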
PRMT1 inh = PRMT1 (human) inhibition, primary screen. recombinant PRMT1, activity-based probe fluorescence polarization. 1.3% of 370,000 active. Q99873. inhibition, % at 2.79 µM. AID 652257;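 active means inhibition above about 21% made by adding two undisclosed values, limit read from the data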
HTRA1 inh = inhibitors of human serine peptidase HTRA1; Q92743; recombinant HTRA1, FP-rhodamine activity-based probe, fluorescence polarization; inhibition, % at 5.96 µM; 0.5% of 340,000 active; in the data active means inhibition above about 36%;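 further: 0% = enzyme with DMSO and 100% = wells lacking enzyme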
Target sequence (Q92743 whole entry, looked up): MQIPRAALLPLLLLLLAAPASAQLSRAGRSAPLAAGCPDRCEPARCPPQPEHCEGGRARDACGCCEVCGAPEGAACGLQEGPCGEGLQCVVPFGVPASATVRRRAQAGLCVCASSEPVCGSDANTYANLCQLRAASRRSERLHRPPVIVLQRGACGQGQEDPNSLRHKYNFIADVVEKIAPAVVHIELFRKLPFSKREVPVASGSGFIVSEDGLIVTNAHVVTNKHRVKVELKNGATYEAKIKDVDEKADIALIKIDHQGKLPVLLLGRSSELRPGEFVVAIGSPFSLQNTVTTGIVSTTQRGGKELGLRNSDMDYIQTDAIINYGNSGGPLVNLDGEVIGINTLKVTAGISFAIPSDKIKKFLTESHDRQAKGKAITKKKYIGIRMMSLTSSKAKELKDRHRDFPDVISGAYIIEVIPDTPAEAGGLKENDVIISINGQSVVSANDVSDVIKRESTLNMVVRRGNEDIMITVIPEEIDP
rCAG binder = molecules binding r(CAG) RNA repeats; 1.3% of 370,000 active; inhibition, % at 3 µM; r(CAG) RNA repeat, TO-PRO-1 dye displacement fluorescence; AID 651821;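 active means inhibition above the plate cutoff, the mean of all test compounds on that plate plus 3 SD, cut at about 35% in these data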;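 further: 0% = DMSO alone and 100% = 100 µM mitoxantrone as full dye displacement; higher means more dye released from RNA so lower well fluorescence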
SIAE inh = inhibitors of human sialic acid acetylesterase SIAE. AID 1053197. 0.69% of 370,000 active. SIAE FP-Rh probe binding, fluorescence polarization. Q9HAT2. inhibition, % at 9.66 µM;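 active means inhibition above a cutoff: mean of compounds within the control limits plus 3 SD of those, cut at about 17% in these data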;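 further: 0% = plate median of compound wells and 100% = probe without SIAE protein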
HTRA1 inh conf = HTRA1 (human) inhibition, confirmation; 66% of 1,600 active; inhibition, % at 5.96 µM; recombinant HTRA1, FP-rhodamine activity-based probe, fluorescence polarization; shares compounds with HTRA1 inh;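 active means mean inhibition over three repeats above a set limit taken from the earlier primary screen, cut at about 37% in these data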;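 further: 0% = HTRA1 with DMSO and 100% = wells lacking HTRA1; inhibitors block probe binding so polarization drops and inhibition rises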
BSA TAMRA ctr = BSA probe counter-screen for TCR-CD3 inhibitors; shares compounds with TCR-CD3 inh; TAMRA-labeled BSA probe fluorescence counterscreen; inhibition, % at 9.4 µM; 10% of 1,200 active; AID 652035; in the data active means inhibition above about 23%;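 further: 0% = buffer low control and 100% = reference high control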
TCR-CD3 conf = confirmation of human TCR-CD3 interaction inhibitors; shares compounds with TCR-CD3 inh; inhibition, % at 9.4 µM; 48% of 1,200 active; TAMRA-labeled TCR probe fluorescence binding assay
rCAG binder conf = r(CAG) RNA repeat binding, confirmation; shares compounds with rCAG binder; TO-PRO-1 dye displacement fluorescence; inhibition, % at 3 µM; 70% of 4,300 active;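 active means inhibition above a per-plate cutoff, the mean inhibition of sample wells plus 3 SD, cut at about 35% in these data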;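 further: loss of TO-PRO-1 fluorescence as compound displaces dye from 1x1 AA loop RNA; 0% = DMSO only wells and 100% = 100 µM mitoxantrone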
DNA CAG counter = disrupts DNA CAG TO-PRO-1 complex, flagging rCAG hits; d(CAG) DNA oligo TO-PRO-1 dye displacement, fluorescence; inhibition, % at 3 µM; AID 652068; shares compounds with rCAG binder; 94% of 4,300 active;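 active means inhibition above its plate's cutoff, the mean test-well inhibition plus 3 SD, cut at about 4.8% in these data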;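 further: 0% = DNA dye mix with DMSO and 100% = 100 µM mitoxantrone; hits displace the dye from DNA and so lower well fluorescence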
PRMT1 confirm = PRMT1 (human) inhibition, FP confirmation; AID 687036; 42% of 3,300 active; shares compounds with PRMT1 inh; inhibition, % at 2.79 µM; recombinant His-PRMT1, activity-based probe fluorescence polarization;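 active means mean inhibition across replicates above the hit cutoff derived for the earlier primary screen, cut at about 22% in these data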
mABHD4 conf = confirmation of mouse ABHD4 inhibitors; purified mABHD4, FP-Rh probe fluorescence polarization; 55% of 1,800 active; shares compounds with mABHD4 FP; inhibition, % at 8.92 µM;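 active means mean inhibition across replicates above the hit cutoff set in the primary screen, cut at about 30% in these data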;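 further: 0% = wild-type ABHD4 with DMSO and 100% = catalytically dead S159A mutant with DMSO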
Numbers without * were called inactive; . = no result shown; + = active, no number. Sampled rows, rich in hits. Any-hit rate of the full collection: about 3.5%. Unless noted, no stated cut-off is given here; in the data, active means inhibition above about 19%; inactive means the rest.

SMILES	TCR-CD3 inh	mABHD4 FP	PRMT1 inh	HTRA1 inh	rCAG binder	SIAE inh	HTRA1 inh conf	mABHD4 conf	others
Cc1cccc(NC(=O)NCc2ccc3c(c2)cc(C)n3C)c1	34*	42*	9	40*	22	7	-7	-3	BSA TAMRA ctr=1;TCR-CD3 conf=8
COC(=O)[C@H]1C[C@@]2(n3ccc4ccccc43)c3ccccc3N(S(=O)(=O)c3ccccc3)[C@H]2N1C(=O)CNC1CCCCC1	.	16	2	.	7	-5	.	.
O=C(N/N=C/c1cc(Br)c(O)c(Br)c1O)c1ccc2c(c1)OCCO2	25*	49*	2	44*	18	14	41*	58*	BSA TAMRA ctr=-33;TCR-CD3 conf=20*
O=c1ccc2[n+]([O-])c3ccc(O)cc3oc-2c1	.	+	119*	141*	-9	.	+	+	PRMT1 confirm=69*
COc1ccc(N/N=C(/N=Nc2nc(C)cc(=O)[nH]2)c2ccccc2)cc1	-3	40*	6	71*	9	9	76*	42*
CN(C1=C(NC(=O)c2ccc(Cl)cc2)C(=O)c2ccccc2C1=O)c1ccccc1	-4	56*	3	73*	5	1	65*	71*
Cc1nc2ccc(S(=O)(=O)NCC(=O)N(C)Cc3ccccc3F)cc2s1	.	2	8	.	0	5	.	.
CCCCCC(=O)NC1CCCCN(C)C1=O (stereo not drawn)	-3	-4	-5	.	2	4	.	.
NS(=O)(=O)c1ccc(-c2ccc(/C=N/NC(=O)c3ccc([N+](=O)[O-])cc3)o2)cc1	-1	6	-2	2	2	-1	.	.
O=C1C(Cl)=C(NC(=O)c2ccccc2)C(=O)C(Cl)=C1NC(=O)c1ccccc1	-8	64*	96*	37*	10	3	-2	71*
COc1cc(NCCCC(C)N)c2ncccc2c1 (stereo not drawn)	62*	47*	4	62*	9	44*	12	27	BSA TAMRA ctr=22;TCR-CD3 conf=14
CC(C)Nc1ccc(Nc2ccnc3cc4ccccc4cc23)cc1	-2	31*	-3	39*	23	8	46*	54*
Cc1ccc(-n2c(SCC(=O)Nc3ccccc3-c3ccccc3)nnc2-c2ccccn2)cc1	.	1	-1	.	3	0	.	.
CCOc1ccc(CCNC(=O)c2cc3ccsc3n2C)cc1OC	.	-6	-6	.	1	-19	.	.
O=c1c2ccccc2nc(COc2ccccc2)n1/N=C/c1ccc(O)c(O)c1	17	36*	0	72*	16	-2	82*	11
O=C1C(NS(=O)(=O)c2cccs2)=C(N2CCN(c3cccc(C(F)(F)F)c3)CC2)C(=O)c2ccccc21	0	43*	10	45*	26	3	69*	70*
O=C(O)c1ccc(/C=N/NC(=O)c2cc3ccccc3cc2O)cc1	1	31*	7	42*	47*	13	16	-6	rCAG binder conf=23;DNA CAG counter=7.6*
Cc1oc2c(O)c(O)ccc2c(=O)c1-c1ccccc1	8	41*	19	52*	8	7	41*	16
NC(=S)NN=Cc1nccc2c(C(F)(F)F)cccc12	-3	31*	-1	69*	7	6	80*	32*
O=C(OC12CCCN(C1)/C(=C/c1ccncc1)C2)c1ccc(Cl)cc1 (stereo not drawn)	.	6	2	.	3	3	.	.
C=Cc1ccc(C(=O)Nc2nnc(-c3cccnc3)s2)cc1	.	-10	-3	.	7	13	.	.
COc1cccc(NC(=S)N/N=C2\CC3CCC2(C)C3(C)C)c1 (stereo not drawn)	-2	0	1	-17	-2	10	.	.
CCC(CO)Nc1cccc2c1S(=O)(=O)N(Cc1cn(Cc3cccc(C(F)(F)F)c3)nn1)Cc1ccccc1O2 (stereo not drawn)	.	-22	2	.	8	-3	.	.
CC(=O)Nc1nc2ncccn2c1-c1ccccc1	.	0	-6	.	1	0	.	.
CC(C)CC(O)(CC(C)C)c1cn(C(=O)N(c2ccccc2)c2ccccc2)nn1	.	1	0	.	.	1	.	.
SMILES	TCR-CD3 inh	mABHD4 FP	PRMT1 inh	HTRA1 inh	rCAG binder	SIAE inh	HTRA1 inh conf	mABHD4 conf	others
Oc1cccc(C=NCc2ccccc2)c1O	29*	45*	36*	55*	19	18*	62*	43*
Cc1c(C(=O)O)sc2nc(-c3cccs3)cc(C(F)(F)F)c12	5	-5	1	-22	20	-10	.	.
Clc1ccccc1C1Nc2cccc3cccc(c23)N1	1	48*	19	48*	15	14	28	36*
CCCCCCCCCCCCCCCC(O)C[N+](C)(C)CCO (stereo not drawn)	-5	38*	-2	+	7	1	66*	51*
Oc1ccc(N=Nc2ccccc2-c2nn[nH]n2)c(O)c1	2	68*	19	42*	79*	16	67*	71*
CCCCCCCCCCCCCCCC[N+](C)(C)CCl	11	50*	1	65*	7	-3	74*	12
CC1(C)CC(=O)N(CC(=O)N2CCN(Cc3ccccc3)CC2)c2ccccc2S1(=O)=O	.	2	3	.	1	7	.	.
Cc1ccc(CN2CCCCC(NC(=O)Nc3ccccc3)C2=O)cc1 (stereo not drawn)	.	2	-4	.	3	4	.	.
Oc1ccc(/C=N/Nc2ccnc3cc(Cl)ccc23)cc1O	10	35*	-5	42*	24	14	72*	63*
Cc1cccc(Nc2nc(-c3ccc(O)c(O)c3)cs2)n1	-1	34*	1	60*	20	4	59*	57*
